Test results published in ChEMBL document CHEMBL1926565, “Synthesis, antiproliferative activities and telomerase inhibition evaluation of novel asymmetrical 1,2-disubstituted amidoanthraquinone derivatives” (Eur J Med Chem, 2012).

Key:
Type in all cases: functional
RPMI-8226 = test: Cytotoxicity against human RPMI8226 cells assessed as cellular growth at 10 uM
Procedure, shortened: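 Single-dose screen run by the NCI across its 60-human-tumour-cell-line panel; growth recorded for each cell line.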

OVCAR-5 = test: Anticancer activity against human OVCAR5 cells; conditions: for CC50: read-out: LC50 (the source's name)
Procedure, shortened: (§1)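 NCI 60-human-tumour-cell-line panel. Selected analogues were first run at one dose, then some were carried into multi-dose testing. GI50 (50% growth inhibition), TGI (total growth inhibition) and LC50 (50% cell kill) were read as values interpolated where the dose–response curves cross these levels.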

NCI-H23 = test: Anticancer activity against human NCI-H23 cells; procedure, shortened: as §1
OVCAR-3 = test: Anticancer activity against human OVCAR3 cells; conditions: for CC50: read-out: LC50 (the source's name); procedure, shortened: as §1
SW-620 = test: Anticancer activity against human SW620 cells; conditions: for CC50: read-out: LC50 (the source's name)
HOP-62 = test: Anticancer activity against human HOP62 cells; procedure, shortened: as §1
K562 = test: Anticancer activity against human K562 cells; procedure, shortened: as §1
SNB-75 = test: Anticancer activity against human SNB75 cells; conditions: for CC50: read-out: LC50 (the source's name); procedure, shortened: as §1
NCI-H460 = test: Anticancer activity against human NCI-H460 cells; procedure, shortened: as §1
HOP-92 = test: Anticancer activity against human HOP92 cells; procedure, shortened: as §1
NCI-H522 = test: Anticancer activity against human NCI-H522 cells; procedure, shortened: as §1
KM12 = test: Anticancer activity against human KM12 cells; procedure, shortened: as §1
PC-3 = test: Anticancer activity against human PC3 cells; conditions: for CC50: read-out: LC50 (the source's name); procedure, shortened: as §1
U-251 = test: Anticancer activity against human U251 cells; conditions: for CC50: read-out: LC50 (the source's name)
IGROV-1 = test: Anticancer activity against human IGROV1 cells; conditions: for CC50: read-out: LC50 (the source's name); procedure, shortened: as §1
SF-268 = test: Anticancer activity against human SF268 cells; conditions: for CC50: read-out: LC50 (the source's name); procedure, shortened: as §1
SN12C = test: Anticancer activity against human SN12C cells; conditions: for CC50: read-out: LC50 (the source's name); procedure, shortened: as §1
EKVX = test: Anticancer activity against human EKVX cells; conditions: for CC50: read-out: LC50 (the source's name); procedure, shortened: as §1
SK-OV-3 = test: Anticancer activity against human SKOV3 cells; conditions: for CC50: read-out: LC50 (the source's name); procedure, shortened: as §1
786-0 = test: Anticancer activity against human 786-0 cells; conditions: for CC50: read-out: LC50 (the source's name); procedure, shortened: as §1
SNB-19 = test: Anticancer activity against human SNB19 cells; conditions: read-out: LC50 (the source's name)
Procedure, shortened: (§2)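 Tested by the NCI in its 60-human-tumour-cell-line panel. Dose-response curves were run, and GI₅₀ (50% growth inhibition), TGI (total growth inhibition) and LC₅₀ (50% cell killing) were read as interpolated concentrations where the curves cross those levels.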

A549 = test: Anticancer activity against human A549 cells; conditions: for CC50: read-out: LC50 (the source's name); procedure, shortened: as §1
ACHN = test: Anticancer activity against human ACHN cells; conditions: for CC50: read-out: LC50 (the source's name); procedure, shortened: as §1
NCI-H226 = test: Anticancer activity against human NCI-H226 cells; conditions: for CC50: read-out: LC50 (the source's name); procedure, shortened: as §1
Malme-3M = test: Anticancer activity against human MALME-3M cells; conditions: for CC50: read-out: LC50 (the source's name); procedure, shortened: as §2
SK-MEL-28 = test: Anticancer activity against human SK-MEL-28 cells; procedure, shortened: as §1
SF-539 = test: Anticancer activity against human SF539 cells; conditions: read-out: LC50 (the source's name); procedure, shortened: as §1
MOLT-4 = test: Anticancer activity against human MOLT4 cells; procedure, shortened: as §1
HL-60(TB) = test: Anticancer activity against human HL-60(TB) cells; procedure, shortened: as §2
CCRF-CEM = test: Anticancer activity against human CCRF-CEM cells; procedure, shortened: as §1
[1] = read-out: LC50 (the source's name)

`Cc1ccc(C(=O)Nc2ccc3c(c2NC(=O)c2ccc(C)cc2)C(=O)c2ccccc2C3=O)cc1` showed an Activity (RPMI-8226) of 101.77%.
`Cc1ccc(C(=O)Nc2c(NC(=O)CN3CCN(C)CC3)ccc3c2C(=O)c2ccccc2C3=O)cc1` was tested, and the GI50 (OVCAR-5) was > 100 µM, the TGI (OVCAR-5) was > 100 µM and the CC50 (OVCAR-5) was > 100 µM. The GI50 (NCI-H23) was > 100 µM, the LC50 (50% cell kill) (NCI-H23) was > 100 µM and the TGI (NCI-H23) was > 100 µM. The GI50 (OVCAR-3) was 2.43 µM, the CC50 (OVCAR-3) was > 100 µM and the TGI (SW-620) was > 100 µM. For the same compound, the CC50 (SW-620) was > 100 µM, the GI50 (HOP-62) was > 100 µM and the LC50 (50% cell kill) (HOP-62) was > 100 µM. The TGI (HOP-62) was > 100 µM, the GI50 (K562) was 2.09 µM and the GI50 (SNB-75) was > 100 µM. For the same compound, the TGI (SNB-75) was > 100 µM, the CC50 (SNB-75) was > 100 µM and the GI50 (NCI-H460) was 3.36 µM. For the same compound, the LC50 (50% cell kill) (NCI-H460) was > 100 µM, the TGI (NCI-H460) was > 100 µM and the GI50 (HOP-92) was 0.87 µM. The LC50 (concentration giving 50% cell kill) (HOP-92) was > 100 µM, the TGI (HOP-92) was 9.19 µM and the TGI (NCI-H522) was > 100 µM. The CC50 (NCI-H522; [1]) was > 100 µM, the LC50 (KM12) was > 100 µM and the TGI (KM12) was > 100 µM. The TGI (PC-3) was > 100 µM, the CC50 (PC-3) was > 100 µM and the GI50 (U-251) was 3.64 µM. For the same compound, the TGI (U-251) was > 100 µM, the CC50 (U-251) was > 100 µM and the GI50 (IGROV-1) was > 100 µM. For the same compound, the TGI (IGROV-1) was > 100 µM, the CC50 (IGROV-1) was > 100 µM and the TGI (SF-268) was > 100 µM. The CC50 (SF-268) was > 100 µM, the TGI (SN12C) was > 100 µM and the CC50 (SN12C) was > 100 µM. The TGI (EKVX) was > 100 µM, the CC50 (EKVX) was > 100 µM and the GI50 (SK-OV-3) was > 100 µM. For the same compound, the TGI (SK-OV-3) was > 100 µM, the CC50 (SK-OV-3) was > 100 µM and the GI50 (786-0) was 5.61 µM. The TGI (786-0) was > 100 µM, the CC50 (786-0) was > 100 µM and the CC50 (SNB-19) was > 100 µM. For the same compound, the TGI (A549) was > 100 µM, the CC50 (A549) was > 100 µM and the TGI (ACHN) was > 100 µM. For the same compound, the CC50 (ACHN) was > 100 µM, the GI50 (NCI-H226) was > 100 µM and the TGI (NCI-H226) was > 100 µM. The CC50 (NCI-H226) was > 100 µM, the CC50 (Malme-3M) was > 100 µM and the GI50 (SK-MEL-28) was 1.87 µM.
For `Cc1ccc(C(=O)Nc2c(NC(=O)CCl)ccc3c2C(=O)c2ccccc2C3=O)cc1`, the GI50 (OVCAR-5) was 11.3 µM, the TGI (OVCAR-5) was 19.2 µM and the CC50 (OVCAR-5) was 32.7 µM. For the same compound, the GI50 (NCI-H23) was 1.78 µM, the LC50 (50% cell kill) (NCI-H23) was 31.4 µM and the TGI (NCI-H23) was 8.28 µM. For the same compound, the GI50 (OVCAR-3) was 1.35 µM, the TGI (OVCAR-3) was 3.54 µM and the CC50 (OVCAR-3) was 15.2 µM. For the same compound, the GI50 (SW-620) was 1.87 µM, the TGI (SW-620) was 9.31 µM and the CC50 (SW-620) was > 50 µM. For the same compound, the CC50 (SF-539) was 25.1 µM, the GI50 (MOLT-4) was 2.29 µM and the TGI (MOLT-4) was 2.95 µM. For the same compound, the CC50 (MOLT-4; [1]) was > 50 µM, the GI50 (HOP-62) was 2.97 µM and the LC50 (50% cell kill) (HOP-62) was 24.4 µM. For the same compound, the TGI (HOP-62) was 9.49 µM, the GI50 (K562) was 1.87 µM and the LC50 (50% net cell kill) (K562) was > 50 µM. For the same compound, the TGI (K562) was 4.04 µM, the CC50 (SNB-75) was 30.5 µM and the GI50 (NCI-H460) was 5.81 µM. It also gave an LC50 (50% cell kill) (NCI-H460) of 34.1 µM, a TGI (NCI-H460) of 14.1 µM and a GI50 (HOP-92) of 9.73 µM. The LC50 (concentration giving 50% cell kill) (HOP-92) was > 50 µM, the TGI (HOP-92) was 31.7 µM and the GI50 (NCI-H522) was 0.88 µM. For the same compound, the TGI (NCI-H522) was 2.03 µM, the GI50 (KM12) was 5.56 µM and the LC50 (KM12) was 28.3 µM. For the same compound, the TGI (KM12) was 12.6 µM, the GI50 (PC-3) was 6.54 µM and the TGI (PC-3) was 15.4 µM. It also gave a CC50 (PC-3) of 36.5 µM, a GI50 (U-251) of 1.8 µM and a TGI (U-251) of 6.83 µM. It also gave a CC50 (U-251) of 30.2 µM, a GI50 (IGROV-1) of 5.6 µM and a TGI (IGROV-1) of 17 µM. For the same compound, the CC50 (IGROV-1) was > 50 µM, the CC50 (SF-268) was > 50 µM and the GI50 (SN12C) was 1.22 µM. The TGI (SN12C) was 3.66 µM, the CC50 (SN12C) was > 50 µM and the GI50 (EKVX) was 1.98 µM. For the same compound, the TGI (EKVX) was 14.9 µM, the CC50 (EKVX) was > 50 µM and the GI50 (SK-OV-3) was 13.2 µM. The TGI (SK-OV-3) was 35.9 µM, the CC50 (SK-OV-3) was > 50 µM and the GI50 (786-0) was 9.48 µM. The TGI (786-0) was 17.2 µM, the CC50 (786-0) was 31.2 µM and the CC50 (SNB-19) was 27.6 µM. The GI50 (A549) was 12.3 µM, the TGI (A549) was 29.2 µM and the CC50 (A549) was > 50 µM. The GI50 (ACHN) was 7.18 µM, the TGI (ACHN) was 14.3 µM and the CC50 (ACHN) was 28.6 µM. The GI50 (NCI-H226) was 8.81 µM, the TGI (NCI-H226) was 20.8 µM and the CC50 (NCI-H226) was 49.1 µM. It also gave a GI50 (Malme-3M) of 5.89 µM, a TGI (Malme-3M) of 15.6 µM and a CC50 (Malme-3M) of 41.1 µM. The GI50 (HL-60(TB)) was 6.14 µM, the TGI (HL-60(TB)) was 24.6 µM and the CC50 (HL-60(TB); [1]) was > 50 µM. The GI50 (SK-MEL-28) was 7.63 µM, the TGI (SK-MEL-28) was 15.2 µM and the CC50 (SK-MEL-28; [1]) was 30.1 µM. The GI50 (CCRF-CEM) was 2.54 µM, the TGI (CCRF-CEM) was > 50 µM and the CC50 (CCRF-CEM; [1]) was > 50 µM.
